Each structure is given as a SMILES string.

What all share (type): functional, cell-based
One test relates to HepG2. The test can be described thus: Antiproliferative activity against human HepG2 cells after 24 hrs by MTT assay. The note with it: HepG2, 24 h. In short, it runs like this:
(§1)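 Cells (5 × 10^3/well) kept at 37 °C, 5% CO2 and treated with varied compound concentrations for 24 h. MTT given for a further 3 h, precipitate dissolved in DMSO, absorbance taken at 570 nm. IC50 calculated from percentage growth relative to untreated control.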
For orientation: Tetrazolium dyes change colour on reduction, which living cells bring about.

The test system of a further test is A549. Briefly: Antiproliferative activity against human A549 cells after 24 hrs by MTT assay. As to conditions: A549, 24 h. In short, it runs like this: as §1
A short description of test [1]: Antiproliferative activity against mouse LL/2 cells after 24 hrs by MTT assay. As to conditions: Lewis lung carcinoma. A digest of the protocol: as §1
The next test concerns HUVEC. Briefly: Antiproliferative activity against human HUVEC cells after 24 hrs by MTT assay. In short, it runs like this:
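Primary HUVECs grown on gelatin in M-199 with 20% FBS, 10 ng/mL bFGF, 2 ng/mL VEGF, 5% CO2, 37 °C. Cells (5 × 10^3/well) exposed to a range of compound concentrations for 24 h. MTT added for 3 h, formazan dissolved in DMSO, absorbance read at 570 nm. IC50 from percentage growth versus untreated control.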

Usually IC50 stands for the concentration that gives 50% inhibition. Take `C=CCc1cc(-c2ccc(OC)cc2OC)ccc1O`: the IC50 (in the test on HepG2; in the test with A549; in test [1]; in the test with HUVEC) was above 100 µM throughout.

`C=CCc1ccc(O)c(-c2ccc(OCCC)c(CC=C)c2)c1`: the IC50 was above 130 µM in the test with HepG2, 82.4 µM with A549, 64.8 µM in test [1] and 89.3 µM in the test on HUVEC.

As to `C=CCc1cc(-c2cccc([N+](=O)[O-])c2)ccc1OC`, the IC50 (in the test on HepG2; in the test on A549; in test [1]; with HUVEC) was above 100 µM throughout.

For `C=CCc1cc(-c2ccc(OC)cc2)ccc1OC`, the IC50 (with HepG2; in the test on A549; in test [1]; with HUVEC) was above 100 µM in each case.

For `C=CCc1ccc(OCC(=O)OCC)c(-c2ccc(OCC(=O)OCC)c(CC=C)c2)c1`, the IC50 is 68.9 µM in the test with HepG2, above 91.3 µM in the test with A549, above 91.3 µM in test [1] and above 100 µM in the test with HUVEC.

On to `C=CCc1cc(C=O)c(OCC(=O)OCC)c(-c2ccc(OCC(=O)OCC)c(CC=C)c2)c1`, for which the IC50 in the test with HepG2 is above 85.2 µM; with A549 it was above 85.8 µM; in test [1], 26.1 µM; with HUVEC, 86.9 µM.

Regarding `C=CCc1ccc(OCC)c(-c2ccc(O)c(CC=C)c2)c1`, the IC50 came out at 71.5 µM in the test on HepG2, 81.6 µM with A549, 67.6 µM in test [1] and 68.2 µM in the test on HUVEC.

In the case of `C=CCc1ccc(OC)c(-c2ccc(OC)cc2)c1`, the IC50 in the test on HepG2 was above 100 µM; in the test on A549, 95.4 µM; in test [1], 71.1 µM; in the test on HUVEC it was above 100 µM.

With `C=CCc1cc(CO)c(O)c(-c2ccc(O)c(CC=C)c2)c1`, the IC50 is above 135 µM with HepG2, above 135 µM with A549, above 135 µM in test [1] and above 100 µM in the test on HUVEC.

In the case of `C=CCc1cc(-c2cccc(NC(C)=O)c2)ccc1OC`, the IC50 was 60.1 µM with HepG2, above 100 µM with A549, 65.1 µM in test [1] and above 100 µM in the test with HUVEC.

In the case of `C=CCc1cc(-c2ccc(OC)cc2)ccc1O`, the IC50 (in the test with HepG2; in the test with A549; in test [1]; with HUVEC) was above 100 µM throughout.

For the compound `C=CCc1ccc(OC)c(-c2cccc([N+](=O)[O-])c2)c1`, the IC50 with HepG2 is above 100 µM; in the test with A549, above 100 µM; in test [1], 89.4 µM; in the test with HUVEC, above 100 µM.

For the compound `C=CCc1ccc(O)c(-c2ccc(OCC)c(CC=C)c2)c1`, the IC50 in the test on HepG2 stood at 73.8 µM; in the test with A549, 51 µM; in test [1] it was 61.6 µM; in the test on HUVEC, 67.1 µM.

`C=CCc1cc(-c2cccc(C(F)(F)F)c2)ccc1O`: the IC50 in the test on HepG2 was 58.3 µM; with A549, 73 µM; in test [1], 65.9 µM; in the test on HUVEC it was 76 µM.

Take `C=CCc1cc(-c2cccc(SC)c2)ccc1O`: the IC50 in the test with HepG2 is above 100 µM; in the test on A549 it was 66 µM; in test [1] it was above 100 µM; in the test on HUVEC, above 100 µM.

With `C=CCc1ccc(OC)c(-c2ccc(OC)c(CC=C)c2)c1`, the IC50 in the test with HepG2 is above 136 µM; in test [1], above 136 µM; with HUVEC, above 100 µM.

Take `C=CCc1cc(-c2ccc(OC)c(OC)c2)ccc1O`: the IC50 (in the test on HepG2; in the test on A549; in test [1]; with HUVEC) was above 100 µM in each case.

With `C=CCc1ccc(OCCC)c(-c2ccc(OCCC)c(CC=C)c2)c1`, the concentration for half-maximal inhibition (IC50) in the test with HepG2 was above 114 µM; with A549, above 114 µM; in test [1], above 114 µM; in the test on HUVEC, above 100 µM.

For `C=CCc1ccc(OC(C)C)c(-c2ccc(OC(C)C)c(CC=C)c2)c1`, the IC50 was above 114 µM in the test on HepG2, above 114 µM in the test with A549, above 114 µM in test [1] and above 100 µM with HUVEC.

`C=CCc1ccc(OC)c(-c2ccc(O)c(CC=C)c2)c1`: the IC50 with HepG2 came out at 57.5 µM; in test [1] it was 108 µM; in the test with HUVEC, 61.8 µM.
